Reference: ChEMBL document CHEMBL1127605, “Synthesis of naphthalenesulfonic acid small molecules as selective inhibitors of the DNA polymerase and ribonuclease H activities of HIV-1 reverse transcriptase” (J Med Chem, 1994)

Key:
[1] = target: Human immunodeficiency virus type 1 reverse transcriptase (Human immunodeficiency virus 1) (UniProt Q72547); assay: Inhibition of Ribonuclease H activity of HIV-1 reverse transcriptase (at 200 uM)
Procedure, shortened: (§1)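 Recombinant HIV-1 RT (BH-10 proviral clone, E. coli-expressed, purified to homogeneity, ~66 kDa) preincubated 5 min at 30 °C with test compound (50 μM for DNA polymerase, 200 μM for RNase H); reaction started with substrate, 30 min at 37 °C; residual activity expressed relative to initial linear rate without drug.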

[2] = system: MT4; assay: 50% effective antiviral concentration was determined on HIV-1 (HTLV-IIIB) in MT-4 cells; type: functional, cell-based; details: Homo sapiens
[3] = system: MT4; assay: 50% cytotoxic concentration was determined on HIV-1 (HTLV-IIIB) in MT-4 cells; type: functional; details: Homo sapiens
[4] = target: Human immunodeficiency virus type 1 reverse transcriptase (Human immunodeficiency virus 1) (UniProt Q72547); assay: Inhibition of DNA polymerase activity of HIV-1 reverse transcriptase (at 50 uM); procedure, shortened: as §1
[5] = target: Human immunodeficiency virus type 1 reverse transcriptase (Human immunodeficiency virus 1, UniProt Q72547); assay: The 50% inhibitory concentration was measured as inhibition of Ribonuclease H activity of reverse transcriptase

Initial activity [1] [%] | Initial activity [4] [%] | IC50 [5] [µM] | Structure (SMILES) | EC50 [2] [µM] | CC50 [3] [µM]
5.3 | 0.03 |  | CCCCCCCCCCCCCCCC(=O)Nc1c(OC(=O)CCCCCCCCCCCCCCC)cc(S(=O)(=O)O)c2ccccc12 | > 41 | 41
98 | 100 |  | CCCCCCCCCCCCCCCC(=O)Nc1ccc(S(=O)(=O)O)c2ccccc12 | > 47 | 47
7.5 | 6.5 |  | CCCCCCCCCCCCCCCC(=O)Oc1cc(S(=O)(=O)O)c2ccccc2c1N | > 38 | 38
3 | 0.02 | 47.6 | CCCCCCCCCCCCCCCC(=O)Nc1c(O)cc(S(=O)(=O)O)c2ccccc12 | > 21 | 21
27 | 0 |  | CCCCCCCCCCCCCCCC(=O)Oc1cc(S(=O)(=O)O)cc2cc(S(=O)(=O)O)cc(OC(=O)CCCCCCCCCCCCCCC)c12 |  | 
68 | 0.2 |  | CCCCCCCCCCCCCCCc1nc2c(cc(S(=O)(=O)O)c3ccccc32)o1 | > 42 | 42
32 | 100 |  | O=C(CCCCCCCCCCC(=O)Nc1ccc(S(=O)(=O)O)c2ccccc12)Nc1ccc(S(=O)(=O)O)c2ccccc12 | 260 | > 500
2.8 | 0.16 | 27.5 | CCCCCCCCCCCCCCCC(=O)Nc1ccc(S(=O)(=O)O)c2cccc(S(=O)(=O)O)c12 | 100 | 225

More lines, now with the values behind:

Structure (SMILES) | Initial activity [1] [%] | Initial activity [4] [%] | IC50 [5] [µM] | EC50 [2] [µM] | CC50 [3] [µM]
CC(C)CCCC(C)C1CCC2C3CC=C4CC(OC(=O)Nc5cc(S(=O)(=O)O)cc6cc(S(=O)(=O)O)cc(O)c56)CC[C@]4(C)C3CC[C@]12C (stereo not given in full) | 0 | 0 |  | > 500 | > 500
O=C(CCCCCCCCCCC(=O)Nc1ccc(S(=O)(=O)O)c2cccc(S(=O)(=O)O)c12)Nc1ccc(S(=O)(=O)O)c2cccc(S(=O)(=O)O)c12 | 16 | 13 |  |  | 
O=C(CCCCCCCCC(=O)Nc1ccc(S(=O)(=O)O)c2ccccc12)Nc1ccc(S(=O)(=O)O)c2ccccc12 | 70 | 94 |  |  | 
O=C(O)c1cc(NS(=O)(=O)c2cccc3c(S(=O)(=O)Nc4cc(C(=O)O)c(O)c(S(=O)(=O)O)c4)cccc23)cc(S(=O)(=O)O)c1O | 75 | 46 |  |  | 
O=C(Oc1cc(S(=O)(=O)O)cc2cc(S(=O)(=O)O)ccc12)c1ccc(-c2ccc(C(=O)Oc3cc(S(=O)(=O)O)cc4cc(S(=O)(=O)O)ccc34)cc2)cc1 | 0 | 0.2 | 14.4 | 81.5 | > 500
O=S(=O)(O)c1cc(S(=O)(=O)O)c2cc(NS(=O)(=O)c3ccc(-c4ccc(S(=O)(=O)Nc5ccc6cc(S(=O)(=O)O)cc(S(=O)(=O)O)c6c5)cc4)cc3)ccc2c1 | 28 | 0.9 |  |  | 
O=S(=O)(O)c1ccc2c(OS(=O)(=O)c3cccc4c(S(=O)(=O)Oc5cc(S(=O)(=O)O)cc6cc(S(=O)(=O)O)ccc56)cccc34)cc(S(=O)(=O)O)cc2c1 | 43 | 0 | 215 | 39 | 322
O=C(CCCCCCCCC(=O)Nc1ccc(S(=O)(=O)O)c2cccc(S(=O)(=O)O)c12)Nc1ccc(S(=O)(=O)O)c2cccc(S(=O)(=O)O)c12 | 57 | 54 |  |  | 
Nc1ccc(S(=O)(=O)O)c2cccc(S(=O)(=O)O)c12 | 100 | 100 |  |  | 
Cc1cc(C)c(S(=O)(=O)Nc2cc(C(=O)O)c(O)c(S(=O)(=O)O)c2)c(C)c1S(=O)(=O)Nc1cc(C(=O)O)c(O)c(S(=O)(=O)O)c1 | 32 | 2 |  |  | 
O=S(=O)(O)c1cccc2ccc(OS(=O)(=O)c3cccc4c(S(=O)(=O)Oc5ccc6cccc(S(=O)(=O)O)c6c5)cccc34)cc12 | 17 | 25 |  |  | 
O=C(CCCCCCC(=O)Nc1ccc(S(=O)(=O)O)c2ccccc12)Nc1ccc(S(=O)(=O)O)c2ccccc12 | 59 | 90 |  |  | 
Nc1ccc(S(=O)(=O)O)c2ccccc12 | 88 | 100 |  |  | 
Cc1cc(C)c(S(=O)(=O)Oc2ccc3cccc(S(=O)(=O)O)c3c2)c(C)c1S(=O)(=O)Oc1ccc2cccc(S(=O)(=O)O)c2c1 | 23 | 13 |  | 42 | 228
O=C(CCCCCCC(=O)Nc1ccc(S(=O)(=O)O)c2cccc(S(=O)(=O)O)c12)Nc1ccc(S(=O)(=O)O)c2cccc(S(=O)(=O)O)c12 | 84 | 100 |  |  | 
O=S(=O)(O)c1cccc2ccc(OS(=O)(=O)c3ccc(-c4ccc(S(=O)(=O)Oc5ccc6cccc(S(=O)(=O)O)c6c5)cc4)cc3)cc12 | 48 | 0 |  |  | 
O=S(=O)(O)c1cc(S(=O)(=O)O)c2cc(NS(=O)(=O)c3cccc4c(S(=O)(=O)Nc5ccc6cc(S(=O)(=O)O)cc(S(=O)(=O)O)c6c5)cccc34)ccc2c1 | 51 | 16 |  |  | 
O=C(CCCCCCCCC(=O)Nc1cc(S(=O)(=O)O)cc2cc(S(=O)(=O)O)cc(O)c12)Nc1cc(S(=O)(=O)O)cc2cc(S(=O)(=O)O)cc(O)c12 | 30 | 0 |  |  | 
O=C(Nc1ccc(S(=O)(=O)O)c2cccc(S(=O)(=O)O)c12)c1ccc(C(=O)Nc2ccc(S(=O)(=O)O)c3cccc(S(=O)(=O)O)c23)cc1 | 92 | 90 |  |  | 
